Experimental data reported in ChEMBL document CHEMBL1806409, “Design, synthesis and biological evaluation of novel 4-thiazolidinones containing indolin-2-one moiety as potential antitumor agent” (Eur J Med Chem, 2011).

Columns and labels:
MDA-MB-231 = assay: Cytotoxicity against human MDA-MB-231 cells assessed as cell growth inhibition after 72 hrs by MTT assay; assay type: functional, cell-based; settings: MDA-MB-231, 72 h
Outline: (§1)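 Cancer lines grown in MEM with 10% FBS. About 4 × 10³ cells/well were seeded in MEM and incubated 24 h at 37 °C, 5% CO₂. Compounds were then added at final concentrations and exposure ran 72 h. MTT was added for 4 h at 37 °C and formazan dissolved in DMSO. Absorbance was read at 492 nm against a 630 nm reference. IC50 is the average of three determinations.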

HT-29 [1] = assay: Cytotoxicity against human HT-29 cells assessed as cell growth inhibition after 72 hrs by MTT assay; assay type: functional, cell-based; settings: HT-29, 72 h; outline: as §1
NCI-H460 = assay: Cytotoxicity against human H460 cells assessed as cell growth inhibition after 72 hrs by MTT assay; assay type: functional, cell-based; settings: NCI-H460, 72 h; outline: as §1
SMMC-7721 = assay: Cytotoxicity against human SMMC7721 cells assessed as cell growth inhibition after 72 hrs by MTT assay; assay type: functional, cell-based; settings: SMMC-7721, 72 h; outline: as §1
WI-38 [2] = assay: Cytotoxicity against human WI38 cells assessed as cell growth inhibition after 72 hrs by MTT assay; assay type: cell-based; settings: WI-38, 72 h
Outline: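 WI-38 normal human fetal lung fibroblasts were seeded at about 4 × 10³ cells/well and held 24 h at 37 °C, 5% CO₂, then exposed to compounds for 72 h. MTT was given for 4 h at 37 °C and formazan dissolved in DMSO. A492 was read with a 630 nm reference, and IC50 was averaged from three runs.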

HT-29 [3] = assay: Selectivity index, ratio of IC50 for human WI38 cells to IC50 for human HT-29 cells; assay type: functional
Outline: (§2)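 The index is the IC50 in WI-38 normal fibroblasts divided by the IC50 in the cancer line (H460 or HT-29). Each IC50 comes from a 72 h MTT growth-inhibition assay averaged over three determinations.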

WI-38 [4] = assay: Selectivity index, ratio of IC50 for human WI38 cells to IC50 for human H460 cells; assay type: functional; outline: as §2

Row | SMILES | IC50 (MDA-MB-231) | IC50 (HT-29 [1]) | IC50 (NCI-H460) | IC50 (SMMC-7721) | IC50 (WI-38 [2]) | Ratio IC50 (HT-29 [3]) | Ratio IC50 (WI-38 [4])
1 | CN(C)CCn1c(=O)c(=Cc2ccc(F)c(F)c2)s/c1=C1\C(=O)Nc2ccc(F)cc21 (mixture of isomers) | 9.48 µM | 3.09 µM | 44.7 µM | – | – | – | –
2 | Cc1ccc2c(c1)/C(=c1/sc(=Cc3ccc4c(c3)OCO4)c(=O)n1CCN(C)C)C(=O)N2 | 8.1 µM | 1.03 µM | 4.03 µM | – | – | – | –
3 | CN(C)CCn1c(=O)c(=Cc2ccc(O)cc2)s/c1=C1\C(=O)Nc2ccccc21 (mixture of isomers) | 4.28 µM | 1.39 µM | 0.98 µM | – | – | – | –
4 | CCN(CC)CCCn1c(=O)c(=Cc2cc(OC)c(OC)c(OC)c2)s/c1=C1\C(=O)Nc2ccc(C)cc21 (mixture of isomers) | > 200 µM | > 200 µM | 2.67 µM | – | – | – | –
5 | CN(C)CCN1C(=O)/C(=C/c2ccc(O)cc2)SC1=S | 84.2 µM | 59.7 µM | 46.1 µM | – | – | – | –
6 | CN(C)CCn1c(=O)c(=Cc2ccc3c(c2)OCO3)s/c1=C1\C(=O)Nc2ccccc21 (mixture of isomers) | 3.23 µM | 0.7 µM | 0.82 µM | 2.74 µM | 1.77 µM | – | –
7 | CCN(CC)CCCn1c(=O)c(=Cc2cc(OC)c(OC)c(OC)c2)s/c1=C1\C(=O)Nc2ccccc21 (mixture of isomers) | 2.39 µM | 1.97 µM | 1.67 µM | – | – | – | –
8 | CCN(CC)CCCn1c(=O)c(=Cc2ccc3c(c2)OCO3)s/c1=C1\C(=O)Nc2ccccc21 (mixture of isomers) | 1.12 µM | 0.91 µM | 1.02 µM | 3.41 µM | 3.93 µM | – | –
9 | CCN(CC)CCCn1c(=O)c(=Cc2ccc(F)c(F)c2)s/c1=C1\C(=O)Nc2ccc(F)cc21 (mixture of isomers) | 1.22 µM | 0.64 µM | 1.3 µM | 3.07 µM | 4.3 µM | – | –
10 | CCN(CC)CCCn1c(=O)c(=Cc2cc(OC)c(OC)c(OC)c2)s/c1=C1\C(=O)Nc2ccc(Cl)cc21 (mixture of isomers) | > 200 µM | > 200 µM | 2.99 µM | – | – | – | –
11 | Cc1ccc2c(c1)/C(=c1/sc(=Cc3ccc(O)cc3)c(=O)n1CCN(C)C)C(=O)N2 (mixture of isomers) | 1.32 µM | 2.29 µM | 1.77 µM | – | – | – | –
12 | CCN(CC)CCCn1c(=O)c(=Cc2ccc3c(c2)OCO3)s/c1=C1\C(=O)Nc2ccc(F)cc21 (mixture of isomers) | 0.77 µM | 0.025 µM | 0.075 µM | 1.95 µM | 6.98 µM | 279 | 93
13 | CCN(CC)CCCn1c(=O)c(=Cc2ccc3c(c2)OCO3)s/c1=C1\C(=O)Nc2ccc(Cl)cc21 (mixture of isomers) | 3.13 µM | 0.437 µM | 1 µM | 3.12 µM | 3.32 µM | – | –
14 | CCN(CC)CCCn1c(=O)c(=Cc2ccccc2O)s/c1=C1\C(=O)Nc2ccc(Br)cc21 (mixture of isomers) | 19.9 µM | 18.1 µM | 51.7 µM | – | – | – | –
15 | CCN(CC)CCCn1c(=O)c(=Cc2ccc3c(c2)OCO3)s/c1=C1\C(=O)Nc2ccc(C)cc21 (mixture of isomers) | 3.1 µM | 2.11 µM | 1.86 µM | – | – | – | –
16 | CCN(CC)CCCn1c(=O)c(=Cc2cc(OC)c(OC)c(OC)c2)s/c1=C1\C(=O)Nc2ccc(F)cc21 (mixture of isomers) | > 200 µM | > 200 µM | 0.78 µM | 2.21 µM | 2.02 µM | – | –
17 | CCN(CC)CCCn1c(=O)c(=Cc2ccccc2O)s/c1=C1\C(=O)Nc2ccccc21 (mixture of isomers) | > 200 µM | > 200 µM | > 200 µM | – | – | – | –
18 | CCN(CC)CCCn1c(=O)c(=Cc2cc(OC)c(OC)c(OC)c2)s/c1=C1\C(=O)Nc2cc(F)ccc21 (mixture of isomers) | > 200 µM | > 200 µM | 1.41 µM | – | – | – | –
19 | CN(C)CCn1c(=O)c(=Cc2ccc(O)cc2)s/c1=C1\C(=O)Nc2ccc(F)cc21 (mixture of isomers) | 4.2 µM | 1.48 µM | 1.27 µM | – | – | – | –
20 | CCN(CC)CCCn1c(=O)c(=Cc2ccc3c(c2)OCO3)s/c1=C1\C(=O)Nc2cc(F)ccc21 (mixture of isomers) | 4.13 µM | 0.19 µM | 1.91 µM | 4.02 µM | 8.3 µM | – | –

Row | SMILES | IC50 (MDA-MB-231) | IC50 (HT-29 [1]) | IC50 (NCI-H460) | IC50 (SMMC-7721) | IC50 (WI-38 [2]) | Ratio IC50 (HT-29 [3]) | Ratio IC50 (WI-38 [4])
21 | CCN(CC)CCNC(=O)c1c(C)[nH]c(/C=C2\C(=O)Nc3ccc(F)cc32)c1C [SUNITINIB] | 3.7 µM | 1.3 µM | 2.7 µM | 6.47 µM | 8.56 µM | – | –
22 | CN(C)CCn1c(=O)c(=Cc2ccc(F)cc2F)s/c1=C1\C(=O)Nc2cc(F)ccc21 (mixture of isomers) | 8.44 µM | 6.46 µM | 3.2 µM | – | – | – | –
23 | CCN(CC)CCCn1c(=O)c(=Cc2ccc(F)cc2F)s/c1=C1\C(=O)Nc2cc(F)ccc21 (mixture of isomers) | 2.1 µM | 1.52 µM | 2.33 µM | – | – | – | –
24 | Cc1ccc2c(c1)/C(=c1/sc(=Cc3ccc(F)c(F)c3)c(=O)n1CCN(C)C)C(=O)N2 (mixture of isomers) | > 200 µM | 7.43 µM | 59.7 µM | – | – | – | –
25 | COc1cc(C=c2s/c(=C3\C(=O)Nc4ccc(F)cc43)n(CCN(C)C)c2=O)cc(OC)c1OC (mixture of isomers) | 1.9 µM | 2.53 µM | 1.7 µM | 6.06 µM | 8.1 µM | – | –
26 | COc1ccc(C=c2s/c(=C3\C(=O)Nc4cc(F)ccc43)n(CCN(C)C)c2=O)cc1 (mixture of isomers) | 2.09 µM | 2.3 µM | 2.2 µM | – | – | – | –
27 | CCN(CC)CCCn1c(=O)c(=Cc2ccccc2O)s/c1=C1\C(=O)Nc2ccc(C)cc21 (mixture of isomers) | 15.9 µM | 8.07 µM | 11.3 µM | – | – | – | –
28 | COc1ccc(OC)c(C=c2s/c(=C3\C(=O)Nc4ccccc43)n(CCN(C)C)c2=O)c1 (mixture of isomers) | 21 µM | 96 µM | 63.7 µM | – | – | – | –
29 | COc1ccc(C=c2s/c(=C3\C(=O)Nc4cc(F)ccc43)n(CCN(C)C)c2=O)c(OC)c1 (mixture of isomers) | 4.83 µM | 0.868 µM | 20.5 µM | 6.81 µM | 3.01 µM | – | –
30 | CN(C)CCn1c(=O)c(=Cc2ccc(O)cc2)s/c1=C1\C(=O)Nc2cc(F)ccc21 (mixture of isomers) | 3.45 µM | 2.27 µM | 1.43 µM | – | – | – | –
31 | CN(C)CCn1c(=O)c(=Cc2ccc(O)cc2)s/c1=C1\C(=O)Nc2ccc(Cl)cc21 (mixture of isomers) | 3.25 µM | 2.46 µM | 2.03 µM | – | – | – | –
32 | CCN(CC)CCCn1c(=O)c(=Cc2ccc(F)c(F)c2)s/c1=C1\C(=O)Nc2cc(F)ccc21 (mixture of isomers) | 2.9 µM | 0.028 µM | 1.12 µM | 5.33 µM | 4.45 µM | – | –
33 | CN(C)CCn1c(=O)c(=Cc2ccc(O)cc2)s/c1=C1\C(=O)Nc2ccc(Br)cc21 (mixture of isomers) | 2.52 µM | 1.92 µM | 1.11 µM | – | – | – | –
34 | CCN(CC)CCCn1c(=O)c(=Cc2ccc(F)cc2F)s/c1=C1\C(=O)Nc2ccc(Cl)cc21 (mixture of isomers) | > 200 µM | > 200 µM | 6.1 µM | – | – | – | –
35 | COc1ccc(OC)c(C=c2s/c(=C3\C(=O)Nc4cc(F)ccc43)n(CCN(C)C)c2=O)c1 (mixture of isomers) | 14.5 µM | 4.45 µM | 7.15 µM | – | – | – | –
36 | CN(C)CCn1c(=O)c(=Cc2ccc(F)c(F)c2)s/c1=C1\C(=O)Nc2cc(F)ccc21 (mixture of isomers) | 25 µM | 12.1 µM | 6.4 µM | – | – | – | –
37 | COc1ccc(C=c2s/c(=C3\C(=O)Nc4ccc(Cl)cc43)n(CCN(C)C)c2=O)c(OC)c1 (mixture of isomers) | 3.83 µM | 1.53 µM | 10.6 µM | – | – | – | –
38 | CCN(CC)CCCn1c(=O)c(=Cc2ccc(O)cc2)s/c1=C1\C(=O)Nc2ccc(C)cc21 (mixture of isomers) | 1.81 µM | 0.77 µM | 0.26 µM | 5.09 µM | 5.75 µM | – | –
39 | CN(C)CCn1c(=O)c(=Cc2ccc3c(c2)OCO3)s/c1=C1\C(=O)Nc2cc(F)ccc21 | 2.42 µM | 1.36 µM | 2.81 µM | – | – | – | –
40 | CCN(CC)CCCn1c(=O)c(=Cc2ccc(F)cc2F)s/c1=C1\C(=O)Nc2ccccc21 (mixture of isomers) | > 200 µM | > 200 µM | 5.47 µM | – | – | – | –
